One block for each compound: values may come before it. The source made the active and inactive calls. The rule behind the calls is not given here.
What was measured:
[1] = molecular target: T1, Hepatocyte growth factor receptor (Homo sapiens, UniProt P08581); assay: Inhibition of TPR-met autophosphorylation expressed in HEK293T cells after 150 mins by ELISA; type: cell-based; conditions: hek-293t
Summary of the method: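 293T clone stably expressing activated TPR-Met under a CMV promoter, exposed to compound dilutions for 150 min. Autophosphorylation measured in lysates by ELISA with anti-phosphotyrosine (4G10), HRP reporter antibody and chemiluminescent read-out. IC50 from 4-parameter fit of triplicate means.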
Target sequence in this assay (P08581 25-1390 limits assumed): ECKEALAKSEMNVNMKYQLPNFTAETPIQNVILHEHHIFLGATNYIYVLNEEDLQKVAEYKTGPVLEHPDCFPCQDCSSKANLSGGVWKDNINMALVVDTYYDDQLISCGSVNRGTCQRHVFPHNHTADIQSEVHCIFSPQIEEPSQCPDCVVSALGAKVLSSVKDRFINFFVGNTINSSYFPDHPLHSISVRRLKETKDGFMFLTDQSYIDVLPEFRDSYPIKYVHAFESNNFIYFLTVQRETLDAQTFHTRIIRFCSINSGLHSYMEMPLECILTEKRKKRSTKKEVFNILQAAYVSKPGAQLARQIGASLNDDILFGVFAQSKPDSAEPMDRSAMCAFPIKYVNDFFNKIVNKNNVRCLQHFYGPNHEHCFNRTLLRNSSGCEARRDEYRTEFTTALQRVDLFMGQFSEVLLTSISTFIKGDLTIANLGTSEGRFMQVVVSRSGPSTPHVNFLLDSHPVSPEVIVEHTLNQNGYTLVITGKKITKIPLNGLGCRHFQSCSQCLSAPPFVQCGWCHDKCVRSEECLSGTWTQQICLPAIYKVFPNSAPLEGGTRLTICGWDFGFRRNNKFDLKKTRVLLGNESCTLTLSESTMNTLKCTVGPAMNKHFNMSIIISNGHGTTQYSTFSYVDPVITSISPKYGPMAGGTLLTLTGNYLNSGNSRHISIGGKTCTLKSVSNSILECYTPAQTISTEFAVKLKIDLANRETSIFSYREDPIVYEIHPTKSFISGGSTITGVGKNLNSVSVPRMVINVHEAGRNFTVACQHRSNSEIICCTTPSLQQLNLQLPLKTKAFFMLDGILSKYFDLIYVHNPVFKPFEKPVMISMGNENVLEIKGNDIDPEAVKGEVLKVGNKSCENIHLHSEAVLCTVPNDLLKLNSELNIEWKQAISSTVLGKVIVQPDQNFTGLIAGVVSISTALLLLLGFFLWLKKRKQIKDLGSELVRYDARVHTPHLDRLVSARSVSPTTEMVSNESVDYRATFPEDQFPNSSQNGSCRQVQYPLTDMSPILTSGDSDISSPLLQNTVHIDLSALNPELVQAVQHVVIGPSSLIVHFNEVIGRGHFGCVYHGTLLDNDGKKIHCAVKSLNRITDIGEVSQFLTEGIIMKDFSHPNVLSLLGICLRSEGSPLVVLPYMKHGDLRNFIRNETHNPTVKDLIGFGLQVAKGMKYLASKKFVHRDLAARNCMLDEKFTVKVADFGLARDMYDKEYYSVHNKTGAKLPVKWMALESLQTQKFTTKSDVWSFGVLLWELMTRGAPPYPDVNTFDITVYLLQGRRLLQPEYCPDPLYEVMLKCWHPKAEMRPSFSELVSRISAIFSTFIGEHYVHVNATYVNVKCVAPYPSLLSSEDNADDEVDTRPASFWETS

[2] = molecular target: T1, Hepatocyte growth factor receptor; assay: Inhibition of GST-fused recombinant C-met expressed in baculovirus infected high five cells after 30 mins by DELFIA assay
Summary of the method: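 GST-fused catalytic domains from baculovirus-infected cells, High Five for c-Met (MOI 1) and Sf9 for VEGFR2 (MOI 0.1). DELFIA on immobilized poly(Glu4,Tyr). Enzyme 25 nM (c-Met) or 5 nM (VEGFR2), pre-incubated 4 min on ice with inhibitor and Mg-ATP. Reaction at 30 °C, 30 min (c-Met) or 10 min (VEGFR2), stopped with EDTA. Europium anti-phosphotyrosine read by time-resolved fluorescence. Seven concentrations in triplicate; IC50 from four-parameter fit.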
Target sequence in this assay (P08581 whole entry): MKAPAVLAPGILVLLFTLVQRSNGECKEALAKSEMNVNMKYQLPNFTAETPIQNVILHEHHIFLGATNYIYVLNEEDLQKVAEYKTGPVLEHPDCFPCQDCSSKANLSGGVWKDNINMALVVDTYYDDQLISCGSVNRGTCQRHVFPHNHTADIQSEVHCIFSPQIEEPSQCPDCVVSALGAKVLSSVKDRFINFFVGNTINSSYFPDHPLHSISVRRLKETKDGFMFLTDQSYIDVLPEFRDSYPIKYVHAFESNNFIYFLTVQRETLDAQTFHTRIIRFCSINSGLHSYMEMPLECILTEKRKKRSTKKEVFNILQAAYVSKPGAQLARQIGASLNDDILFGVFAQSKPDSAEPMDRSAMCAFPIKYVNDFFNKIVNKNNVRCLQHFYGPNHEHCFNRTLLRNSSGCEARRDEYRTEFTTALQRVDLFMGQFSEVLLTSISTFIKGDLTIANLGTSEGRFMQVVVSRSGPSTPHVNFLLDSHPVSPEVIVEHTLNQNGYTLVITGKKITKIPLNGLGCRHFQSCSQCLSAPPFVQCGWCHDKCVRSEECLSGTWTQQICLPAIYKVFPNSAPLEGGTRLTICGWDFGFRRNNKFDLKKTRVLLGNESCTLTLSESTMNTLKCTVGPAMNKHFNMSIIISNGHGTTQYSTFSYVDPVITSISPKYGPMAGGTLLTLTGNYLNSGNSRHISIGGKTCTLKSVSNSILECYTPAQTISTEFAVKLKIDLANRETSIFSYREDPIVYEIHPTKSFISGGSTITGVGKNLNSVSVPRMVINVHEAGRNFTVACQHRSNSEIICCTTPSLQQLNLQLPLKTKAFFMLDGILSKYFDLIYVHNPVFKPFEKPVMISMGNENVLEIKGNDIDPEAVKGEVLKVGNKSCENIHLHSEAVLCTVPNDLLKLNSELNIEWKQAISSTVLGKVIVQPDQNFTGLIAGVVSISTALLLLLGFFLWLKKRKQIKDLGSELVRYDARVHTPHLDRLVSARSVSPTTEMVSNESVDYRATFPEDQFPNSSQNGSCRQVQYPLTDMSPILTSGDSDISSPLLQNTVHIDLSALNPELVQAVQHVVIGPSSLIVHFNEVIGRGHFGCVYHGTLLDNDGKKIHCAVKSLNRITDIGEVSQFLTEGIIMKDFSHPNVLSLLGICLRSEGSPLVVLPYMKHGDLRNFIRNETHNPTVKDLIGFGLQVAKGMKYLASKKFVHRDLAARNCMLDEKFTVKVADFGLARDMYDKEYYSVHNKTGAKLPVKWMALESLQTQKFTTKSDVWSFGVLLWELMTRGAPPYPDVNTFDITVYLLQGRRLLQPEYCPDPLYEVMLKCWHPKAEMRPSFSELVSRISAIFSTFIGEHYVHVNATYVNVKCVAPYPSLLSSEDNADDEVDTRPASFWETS

[3] = Half life in rat at 2.17 to 2.86 mg/kg, iv; type: ADME, organism-based; parameters: dose 2.17-2.86 mg/kg, route intravenous; conditions: in vivo
Summary of the method: (§1)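 Rat pharmacokinetics with intravenous dosing at 2.17–2.86 mg/kg and oral dosing at 4.28–4.98 mg/kg. Oral Cmax and AUC normalised per mg/kg.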

[4] = Oral bioavailability in rat at 4.28 to 4.98 mg/kg; type: ADME, organism-based; conditions: in vivo; summary of the method: as §1
[5] = Volume of distribution at steady state in rat at 2.17 to 2.86 mg/kg, iv and 4.28 to 4.98 mg/kg, po; type: ADME, organism-based; conditions: in vivo, read-out: Vdss; summary of the method: as §1
Rattus norvegicus = assay: Cmax in rat at 4.28 to 4.98 mg/kg, po; type: ADME, organism-based; parameters: dose 4.28-4.98 mg/kg, route oral; conditions: in vivo; summary of the method: as §1
[6] = Tmax in rat at 4.28 to 4.98 mg/kg, po; type: ADME, organism-based; parameters: dose 4.28-4.98 mg/kg, route oral; conditions: in vivo; summary of the method: as §1
[7] = Clearance in rat at 2.17 to 2.86 mg/kg, iv and 4.28 to 4.98 mg/kg, po; type: ADME, organism-based; conditions: in vivo; summary of the method: as §1
[8] = molecular target: T2, Vascular endothelial growth factor receptor 2 (Homo sapiens, UniProt P35968); assay: Inhibition of GST-fused recombinant VEGFR2 expressed in baculovirus infected Sf9 cells after 30 mins by DELFIA assay
T2 sequence (P35968 whole entry, the tested form may be a part): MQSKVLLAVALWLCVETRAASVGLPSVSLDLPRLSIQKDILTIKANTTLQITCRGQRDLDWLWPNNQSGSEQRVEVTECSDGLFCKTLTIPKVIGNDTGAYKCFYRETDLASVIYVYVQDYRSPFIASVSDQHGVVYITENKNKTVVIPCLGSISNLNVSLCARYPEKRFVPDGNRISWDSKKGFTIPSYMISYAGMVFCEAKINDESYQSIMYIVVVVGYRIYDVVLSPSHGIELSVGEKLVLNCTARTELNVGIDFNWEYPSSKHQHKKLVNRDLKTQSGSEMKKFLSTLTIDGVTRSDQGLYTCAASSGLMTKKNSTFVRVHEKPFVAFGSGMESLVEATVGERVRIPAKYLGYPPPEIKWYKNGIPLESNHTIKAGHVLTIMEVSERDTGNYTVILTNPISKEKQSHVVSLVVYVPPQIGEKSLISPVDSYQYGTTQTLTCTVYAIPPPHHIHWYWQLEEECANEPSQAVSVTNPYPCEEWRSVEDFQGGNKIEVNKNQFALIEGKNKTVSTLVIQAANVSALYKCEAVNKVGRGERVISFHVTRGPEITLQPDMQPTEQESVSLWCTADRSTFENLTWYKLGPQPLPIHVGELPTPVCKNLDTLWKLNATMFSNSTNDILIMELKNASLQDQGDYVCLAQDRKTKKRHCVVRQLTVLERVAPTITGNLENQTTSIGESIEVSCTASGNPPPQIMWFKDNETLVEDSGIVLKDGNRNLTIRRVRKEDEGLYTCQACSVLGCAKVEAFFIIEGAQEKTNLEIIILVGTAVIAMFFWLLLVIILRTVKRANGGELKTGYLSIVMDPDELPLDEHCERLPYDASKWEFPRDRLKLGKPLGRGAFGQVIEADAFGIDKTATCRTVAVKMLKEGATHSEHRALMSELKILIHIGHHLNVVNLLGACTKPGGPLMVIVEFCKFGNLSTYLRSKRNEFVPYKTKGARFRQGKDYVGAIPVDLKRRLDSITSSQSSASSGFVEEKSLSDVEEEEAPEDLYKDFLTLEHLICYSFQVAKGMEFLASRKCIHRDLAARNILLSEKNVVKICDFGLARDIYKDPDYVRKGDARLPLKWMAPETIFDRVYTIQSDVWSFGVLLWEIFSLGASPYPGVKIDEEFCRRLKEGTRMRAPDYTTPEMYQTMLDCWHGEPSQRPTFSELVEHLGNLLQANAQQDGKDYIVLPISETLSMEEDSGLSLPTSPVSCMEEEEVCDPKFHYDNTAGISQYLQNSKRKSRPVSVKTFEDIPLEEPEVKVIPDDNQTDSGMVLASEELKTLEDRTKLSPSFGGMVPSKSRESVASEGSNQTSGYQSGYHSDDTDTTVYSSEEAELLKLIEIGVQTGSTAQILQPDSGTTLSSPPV

[9] = molecular target: Vascular endothelial growth factor receptor 3 (Homo sapiens) (UniProt P35916); assay: Inhibition of VEGFR3 at 100 nM by radiometric protein kinase assay
Summary of the method: (§2)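 Single-concentration kinase selectivity panel run as radiometric protein kinase assays by an outside screening service; percent inhibition reported.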

HUVEC [10] = assay: Antiproliferative activity against HUVEC cells assessed as inhibition of […] proliferation; type: functional, cell-based; conditions: Homo sapiens
A549 [11] = assay: Antitumor activity against human A549 cells xenografted model assessed as tumor growth inhibition at 40 mg/kg, po qd after 14 days; type: functional; conditions: A549, 336 h, read-out: TGI
[12] = molecular target: Vascular endothelial growth factor receptor 1 (Homo sapiens) (UniProt P17948); assay: Inhibition of VEGFR1 at 100 nM by radiometric protein kinase assay; summary of the method: as §2
A549 [13] = assay: Inhibition of HGF-induced cell migration in human A549 cells by wound healing assay; type: functional, cell-based
DU-145 = assay: Inhibition of HGF-induced scattering in human DU145 cells; type: functional, cell-based
[14] = molecular target: Proto-oncogene tyrosine-protein kinase Src (Homo sapiens) (UniProt P12931); assay: Inhibition of c-SRC at 100 nM by radiometric protein kinase assay; summary of the method: as §2
[15] = molecular target: Epidermal growth factor receptor (Homo sapiens) (UniProt P00533); assay: Inhibition of EGFR at 100 nM by radiometric protein kinase assay; summary of the method: as §2
[16] = molecular target: Ephrin type-B receptor 4 (Homo sapiens) (UniProt P54760); assay: Inhibition of EphB4 at 100 nM by radiometric protein kinase assay; summary of the method: as §2
Sequence of Ephrin type-B receptor 4 (Homo sapiens) (P54760 whole entry): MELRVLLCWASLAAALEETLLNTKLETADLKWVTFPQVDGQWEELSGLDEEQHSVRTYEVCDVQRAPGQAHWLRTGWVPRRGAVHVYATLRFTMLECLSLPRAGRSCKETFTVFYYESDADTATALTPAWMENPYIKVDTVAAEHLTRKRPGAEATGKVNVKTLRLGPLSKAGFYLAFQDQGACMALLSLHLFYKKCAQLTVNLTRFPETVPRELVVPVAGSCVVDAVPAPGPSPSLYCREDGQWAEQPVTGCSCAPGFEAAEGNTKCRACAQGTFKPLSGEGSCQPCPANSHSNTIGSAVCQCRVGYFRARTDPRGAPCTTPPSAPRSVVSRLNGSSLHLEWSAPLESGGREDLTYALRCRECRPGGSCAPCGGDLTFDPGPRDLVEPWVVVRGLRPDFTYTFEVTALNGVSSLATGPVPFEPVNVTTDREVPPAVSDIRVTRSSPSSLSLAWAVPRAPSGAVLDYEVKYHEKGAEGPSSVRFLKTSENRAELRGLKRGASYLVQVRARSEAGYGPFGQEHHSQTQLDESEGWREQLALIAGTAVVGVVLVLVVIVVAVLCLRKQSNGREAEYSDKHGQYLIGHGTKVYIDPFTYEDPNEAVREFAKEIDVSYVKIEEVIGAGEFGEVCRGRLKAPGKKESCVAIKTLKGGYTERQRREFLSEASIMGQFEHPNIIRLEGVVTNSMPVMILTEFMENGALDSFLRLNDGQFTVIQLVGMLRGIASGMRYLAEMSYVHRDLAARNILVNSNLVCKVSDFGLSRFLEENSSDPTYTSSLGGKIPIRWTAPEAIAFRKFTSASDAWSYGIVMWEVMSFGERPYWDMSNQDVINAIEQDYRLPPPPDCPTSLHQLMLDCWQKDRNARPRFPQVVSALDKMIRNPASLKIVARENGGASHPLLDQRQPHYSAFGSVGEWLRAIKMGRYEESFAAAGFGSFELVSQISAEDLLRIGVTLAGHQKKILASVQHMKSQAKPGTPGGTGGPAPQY

[17] = molecular target: Angiopoietin-1 receptor (Homo sapiens) (UniProt Q02763); assay: Inhibition of […] at 100 nM by radiometric protein kinase assay; summary of the method: as §2
[18] = molecular target: Glycogen synthase kinase-3 beta (Homo sapiens) (UniProt P49841); assay: Inhibition of GSK3-beta at 100 nM by radiometric protein kinase assay; summary of the method: as §2
HUVEC [19] = assay: Antiangiogenic activity in HUVEC cells assessed as inhibition of VEGF-induced tubule growth; type: functional, cell-based; conditions: Homo sapiens
[20] = molecular target: Receptor-type tyrosine-protein kinase FLT3 (Homo sapiens) (UniProt P36888); assay: Inhibition of Flt3 at 100 nM by radiometric protein kinase assay; summary of the method: as §2
HUVEC [21] = assay: Antiangiogenic activity in HUVEC cells assessed as inhibition of VEGF-induced tubule growth at 100 nM; type: functional, cell-based; conditions: Homo sapiens
MKN-45 = assay: Antitumor activity against human MKN45 cells xenografted model assessed as tumor growth inhibition at 40 mg/kg, po qd after 12 days; type: functional; conditions: MKN-45, 288 h, read-out: TGI
[22] = molecular target: RAC-alpha serine/threonine-protein kinase (Homo sapiens) (UniProt P31749); assay: Inhibition of PKBalpha at 100 nM by radiometric protein kinase assay; summary of the method: as §2
[23] = molecular target: Aurora kinase A (Homo sapiens) (UniProt O14965); assay: Inhibition of Aurora A at 100 nM by radiometric protein kinase assay; summary of the method: as §2
[24] = molecular target: T2, Vascular endothelial growth factor receptor 2; assay: Inhibition of VEGFR2 assessed as inhibition of ERK phosphorylation
Summary of the method: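 Cellular assay: ERK phosphorylation was measured after VEGF stimulation.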

[25] = molecular target: Mast/stem cell growth factor receptor Kit (Homo sapiens) (UniProt P10721); assay: Inhibition of c-Kit at 100 nM by radiometric protein kinase assay; summary of the method: as §2
[26] = molecular target: Inhibitor of nuclear factor kappa-B kinase subunit beta (Homo sapiens) (UniProt O14920); assay: Inhibition of IKK-beta at 100 nM by radiometric protein kinase assay; summary of the method: as §2
[27] = Antitumor activity against human U87MG cells xenografted model assessed as tumor growth inhibition at 40 mg/kg, po qd after 10 days; type: functional, U-87MG ATCC; conditions: U-87 MG, 240 h, read-out: TGI
[28] = molecular target: Platelet-derived growth factor receptor alpha (Homo sapiens) (UniProt P16234); assay: Inhibition of PDGFRalpha at 100 nM by radiometric protein kinase assay; summary of the method: as §2
[29] = molecular target: Cyclin-dependent kinase 2/cyclin E (Homo sapiens) (UniProt P24864+P24941+O96020); assay: Inhibition of CDK2/Cyclin E at 100 nM by radiometric protein kinase assay; type: protein-complex assay; summary of the method: as §2

IC50 [1]: 0.6 µM
IC50 [2]: 0.026 µM
Compound: CCn1cnc(-c2cc3nccc(Oc4ccc(NC(=O)CC(=O)Nc5ccccc5O)cc4F)c3s2)c1

IC50 [1]: 0.04 µM
IC50 [2]: 0.036 µM
Compound: Cn1ccnc1C(=O)c1cc2nccc(Oc3ccc(NC(=O)CC(=O)Nc4ccccc4)cc3F)c2s1

IC50 [1]: 0.56 µM
Compound: CN(C)[C@@H]1CCN(C(=O)c2cc3nccc(Oc4ccc(NC(=O)CC(=O)Nc5ccccc5)cc4F)c3s2)C1

half-life [3]: 0.91 h
bioavailability [4]: 60%
Vd [5]: 0.33 L/kg
Cmax normalised (Rattus norvegicus): 0.29 µM/mg/kg
Tmax [6]: 0.5 h
clearance [7]: 0.52 L/h/kg
IC50 [1]: 0.031 µM
IC50 [2]: 0.033 µM
Compound: CCn1cnc(-c2cc3nccc(Oc4ccc(NC(=O)CC(=O)N(C)c5ccccc5)cc4F)c3s2)c1

IC50 [1]: 0.035 µM
IC50 [2]: 0.032 µM
Compound: CCn1cnc(-c2cc3nccc(Oc4ccc(NC(=O)CC(=O)Nc5ccccc5F)cc4F)c3s2)c1

IC50 [8]: 0.01 µM
IC50 [1]: 0.87 µM
IC50 [2]: 0.052 µM
Compound: CCn1cnc(-c2cc3nccc(Oc4ccc(NC(=O)CC(=O)Nc5cccc(F)c5)cc4F)c3s2)c1

IC50 [1]: > 5 µM
IC50 [2]: 0.036 µM
Compound: O=C(O)Cn1cnc(C(=O)c2cc3nccc(Oc4ccc(NC(=O)CC(=O)Nc5ccccc5)cc4F)c3s2)c1

IC50 [1]: 0.12 µM
IC50 [2]: 0.038 µM
Compound: CCn1cnc(-c2cc3nccc(Oc4ccc(NC(=O)C5(C(=O)Nc6ccccc6F)CC5)cc4F)c3s2)c1

IC50 [1]: 0.19 µM
IC50 [2]: 0.02 µM
Compound: CN(C)CCn1cnc(C(=O)c2cc3nccc(Oc4ccc(NC(=O)CC(=O)Nc5ccccc5)cc4F)c3s2)c1

IC50 [1]: 2 µM
Compound: O=C(CC(=O)Nc1ccc(Oc2ccnc3cc(C(=O)N4CCCC4)sc23)c(F)c1)Nc1ccccc1

IC50 [1]: 0.15 µM
IC50 [2]: 0.091 µM
Compound: CCn1cnc(-c2cc3nccc(Oc4ccc(NC(=O)CC(=O)Nc5ccccc5C(F)(F)F)cc4F)c3s2)c1

IC50 [1]: 0.044 µM
Compound: CCn1cnc(-c2cc3nccc(Oc4ccc(NC(=O)CC(=O)Nc5ccccc5OC)cc4F)c3s2)c1

IC50 [1]: 0.34 µM
IC50 [2]: 0.025 µM
Compound: Cn1cnc(C(=O)c2cc3nccc(Oc4ccc(NC(=O)CC(=O)Nc5ccccc5)cc4F)c3s2)c1

IC50 [2]: 0.024 µM
Compound: CCn1cnc(-c2cc3nccc(Oc4ccc(NC(=O)CC(=O)Nc5ccc(F)cc5)cc4F)c3s2)c1

half-life [3]: 2.6 h
bioavailability [4]: 12%
Vd [5]: 0.82 L/kg
Cmax normalised (Rattus norvegicus): 0.18 µM/mg/kg
Tmax [6]: 5.7 h
clearance [7]: 0.33 L/h/kg
IC50 [1]: 0.18 µM
IC50 [2]: 0.019 µM
Compound: CCn1cnc(C(=O)c2cc3nccc(Oc4ccc(NC(=O)CC(=O)Nc5ccccc5)cc4F)c3s2)c1

inhibition [9]: 97%
half-life [3]: 3.1 h
inhibition [12]: 98%
bioavailability [4]: 33%
IC50 (A549 [13]): 0.22 µM
IC50 (DU-145): 0.04 µM
inhibition [14]: 93%
inhibition [15]: < 5%
Vd [5]: 2.2 L/kg
inhibition [16]: 95%
inhibition [17]: 100%
Cmax normalised (Rattus norvegicus): 0.1 µM/mg/kg
inhibition [18]: < 5%
inhibition [20]: 100%
Tmax [6]: 2 h
clearance [7]: 0.99 L/h/kg
inhibition [22]: < 5%
inhibition [23]: 96%
IC50 [1]: 0.004 µM
IC50 [24]: 0.001 µM
IC50 [2]: 0.024 µM
inhibition [25]: 99%
inhibition [26]: < 5%
inhibition [28]: 99%
inhibition [29]: < 5%
Compound: CCn1cnc(-c2cc3nccc(Oc4ccc(NC(=O)C5(C(=O)Nc6ccccc6)CC5)cc4F)c3s2)c1
IC50 (HUVEC [10]): 0.0003 µM
inhibition in vivo at 40 mg/kg (A549 [11]): 54%
IC50 (HUVEC [19]): < 0.003 µM
Activity (HUVEC [21]): Active
inhibition in vivo at 40 mg/kg (MKN-45): 101%
inhibition in vivo at 40 mg/kg [27]: 70%

IC50 [8]: 0.01 µM
IC50 [1]: 0.59 µM
IC50 [2]: 0.052 µM
Compound: CCn1cnc(-c2cc3nccc(Oc4ccc(NC(=O)CC(=O)NC5CCCCC5)cc4F)c3s2)c1
